Test system: HEK-293T
Experiment: Multiplex assay against HEK293T;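 for Population Tubulin-Different-Phenotype (%): share of the cells with healthy nuclei that show this phenotype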
Format: toxicity, cell-based
Settings: human
In short: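 Tubulin, mitochondrial-mass and membrane-permeability phenotypes are per cents of healthy-nucleus cells. Cells were gated by CellPathfinder machine learning into Hoechst high-intensity objects or normal cells, normal cells into healthy, pyknosed or fragmented nuclei, and pyknosed cells into mitotic or apoptotic. Before that, live cells stained at seeding with Hoechst33342, BioTracker Green Microtubule Cytoskeleton Dye, MitoTracker Red and Annexin V Alexa Fluor 680 were imaged on a CQ1 microscope at 37°C and 5% CO2 after compound addition.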

[1] = 12 h, 1 µM, compound concentration 1 uM, replicate 1
[2] = 12 h, 1 µM, compound concentration 1 uM, replicate 2
[3] = 12 h, 10 µM, compound concentration 10 uM, replicate 1
[4] = 12 h, 10 µM, compound concentration 10 uM, replicate 2
[5] = 24 h, 1 µM, compound concentration 1 uM, replicate 1
[6] = 24 h, 1 µM, compound concentration 1 uM, replicate 2
[7] = 24 h, 10 µM, compound concentration 10 uM, replicate 1
[8] = 24 h, 10 µM, compound concentration 10 uM, replicate 2
[9] = 48 h, 1 µM, compound concentration 1 uM, replicate 1
[10] = 48 h, 1 µM, compound concentration 1 uM, replicate 2
[11] = 48 h, 10 µM, compound concentration 10 uM, replicate 1
[12] = 48 h, 10 µM, compound concentration 10 uM, replicate 2

CC(C)c1noc(N2CCC(COc3ccc(-c4ccc(S(C)(=O)=O)cc4)nc3)CC2)n1 [GSK-1292263]
Population Apoptotic (%) [1]: 36% | Population Fragmented Nuclei (%) [1]: 14% | Population Healthy Nuclei (%) [1]: 31% | Population Hoechst High Intensity Objects (%) [1]: 14% | Population Membrane Permeable-Phenotype (%) [1]: 8% | Population Mitochondria Different-Phenotype (%) [1]: 65% | Population Mitotic Cells (%) [1]: 63% | Population Normal (%) [1]: 85% | Population Pyknosed Nuclei (%) [1]: 54% | Population Tubulin-Different-Phenotype (%) [1]: 34% | Total Cell Count [1]: 304 | Population Apoptotic (%) [2]: 12% | Population Fragmented Nuclei (%) [2]: 2% | Population Healthy Nuclei (%) [2]: 50% | Population Hoechst High Intensity Objects (%) [2]: 1% | Population Membrane Permeable-Phenotype (%) [2]: 7% | Population Mitochondria Different-Phenotype (%) [2]: 15% | Population Mitotic Cells (%) [2]: 87% | Population Normal (%) [2]: 98% | Population Pyknosed Nuclei (%) [2]: 46% | Population Tubulin-Different-Phenotype (%) [2]: 16% | Total Cell Count [2]: 228 | Population Apoptotic (%) [3]: 50% | Population Fragmented Nuclei (%) [3]: 14% | Population Healthy Nuclei (%) [3]: 11% | Population Hoechst High Intensity Objects (%) [3]: 18% | Population Membrane Permeable-Phenotype (%) [3]: 16% | Population Mitochondria Different-Phenotype (%) [3]: 68% | Population Mitotic Cells (%) [3]: 50% | Population Normal (%) [3]: 81% | Population Pyknosed Nuclei (%) [3]: 74% | Population Tubulin-Different-Phenotype (%) [3]: 72% | Total Cell Count [3]: 276 | Population Apoptotic (%) [4]: 13% | Population Fragmented Nuclei (%) [4]: 7% | Population Healthy Nuclei (%) [4]: 20% | Population Hoechst High Intensity Objects (%) [4]: 12% | Population Membrane Permeable-Phenotype (%) [4]: 8% | Population Mitochondria Different-Phenotype (%) [4]: 26% | Population Mitotic Cells (%) [4]: 86% | Population Normal (%) [4]: 87% | Population Pyknosed Nuclei (%) [4]: 72% | Population Tubulin-Different-Phenotype (%) [4]: 26% | Total Cell Count [4]: 131 | Population Apoptotic (%) [5]: 39% | Population Fragmented Nuclei (%) [5]: 15% | Population Healthy Nuclei (%) [5]: 32% | Population Hoechst High Intensity Objects (%) [5]: 19% | Population Membrane Permeable-Phenotype (%) [5]: 2% | Population Mitochondria Different-Phenotype (%) [5]: 57% | Population Mitotic Cells (%) [5]: 60% | Population Normal (%) [5]: 80% | Population Pyknosed Nuclei (%) [5]: 51% | Population Tubulin-Different-Phenotype (%) [5]: 37% | Total Cell Count [5]: 316 | Population Apoptotic (%) [6]: 15% | Population Fragmented Nuclei (%) [6]: 6% | Population Healthy Nuclei (%) [6]: 62% | Population Hoechst High Intensity Objects (%) [6]: 3% | Population Membrane Permeable-Phenotype (%) [6]: 8% | Population Mitochondria Different-Phenotype (%) [6]: 14% | Population Mitotic Cells (%) [6]: 84% | Population Normal (%) [6]: 96% | Population Pyknosed Nuclei (%) [6]: 31% | Population Tubulin-Different-Phenotype (%) [6]: 31% | Total Cell Count [6]: 270 | Population Apoptotic (%) [7]: 58% | Population Fragmented Nuclei (%) [7]: 15% | Population Healthy Nuclei (%) [7]: 12% | Population Hoechst High Intensity Objects (%) [7]: 23% | Population Membrane Permeable-Phenotype (%) [7]: 7% | Population Mitochondria Different-Phenotype (%) [7]: 78% | Population Mitotic Cells (%) [7]: 41% | Population Normal (%) [7]: 76% | Population Pyknosed Nuclei (%) [7]: 72% | Population Tubulin-Different-Phenotype (%) [7]: 75% | Total Cell Count [7]: 298 | Population Apoptotic (%) [8]: 14% | Population Fragmented Nuclei (%) [8]: 7% | Population Healthy Nuclei (%) [8]: 38% | Population Hoechst High Intensity Objects (%) [8]: 9% | Population Membrane Permeable-Phenotype (%) [8]: 4% | Population Mitochondria Different-Phenotype (%) [8]: 32% | Population Mitotic Cells (%) [8]: 85% | Population Normal (%) [8]: 90% | Population Pyknosed Nuclei (%) [8]: 53% | Population Tubulin-Different-Phenotype (%) [8]: 55% | Total Cell Count [8]: 139 | Population Apoptotic (%) [9]: 37% | Population Fragmented Nuclei (%) [9]: 16% | Population Healthy Nuclei (%) [9]: 41% | Population Hoechst High Intensity Objects (%) [9]: 14% | Population Membrane Permeable-Phenotype (%) [9]: 4% | Population Mitochondria Different-Phenotype (%) [9]: 32% | Population Mitotic Cells (%) [9]: 62% | Population Normal (%) [9]: 85% | Population Pyknosed Nuclei (%) [9]: 42% | Population Tubulin-Different-Phenotype (%) [9]: 35% | Total Cell Count [9]: 377 | Population Apoptotic (%) [10]: 14% | Population Fragmented Nuclei (%) [10]: 4% | Population Healthy Nuclei (%) [10]: 80% | Population Hoechst High Intensity Objects (%) [10]: 4% | Population Membrane Permeable-Phenotype (%) [10]: 8% | Population Mitochondria Different-Phenotype (%) [10]: 3% | Population Mitotic Cells (%) [10]: 85% | Population Normal (%) [10]: 95% | Population Pyknosed Nuclei (%) [10]: 14% | Population Tubulin-Different-Phenotype (%) [10]: 22% | Total Cell Count [10]: 482 | Population Apoptotic (%) [11]: 63% | Population Fragmented Nuclei (%) [11]: 24% | Population Healthy Nuclei (%) [11]: 10% | Population Hoechst High Intensity Objects (%) [11]: 25% | Population Membrane Permeable-Phenotype (%) [11]: 8% | Population Mitochondria Different-Phenotype (%) [11]: 37% | Population Mitotic Cells (%) [11]: 36% | Population Normal (%) [11]: 74% | Population Pyknosed Nuclei (%) [11]: 64% | Population Tubulin-Different-Phenotype (%) [11]: 58% | Total Cell Count [11]: 296 | Population Apoptotic (%) [12]: 14% | Population Fragmented Nuclei (%) [12]: 8% | Population Healthy Nuclei (%) [12]: 62% | Population Hoechst High Intensity Objects (%) [12]: 3% | Population Membrane Permeable-Phenotype (%) [12]: 12% | Population Mitochondria Different-Phenotype (%) [12]: 12% | Population Mitotic Cells (%) [12]: 85% | Population Normal (%) [12]: 96% | Population Pyknosed Nuclei (%) [12]: 28% | Population Tubulin-Different-Phenotype (%) [12]: 54% | Total Cell Count [12]: 176
